Shown is part of a subset that was picked to be rich in hits.
HUVEC inhibit: inhibitors of HUVEC proliferation, primary screen, cell-based, 384-well | 86,000 compounds, 1.1% hits | AID 648, 2007 | viability, % at 10 µM (by protocol) | CellTiter-Glo luminescence, 72 h; hits give low values;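 active = viability at or below 30%; inactive = viability above 30%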;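 note: 100% = median luminescence of DMSO-only cell control wells on each plate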
Fibroblast inh: antiproliferative effect on LL 47 fibroblasts – human, LL 47 cells, CellTiter-Glo luminescence, primary screen; LL 47 human lung fibroblast viability, ATP luminescence; hits give low values; viability, % at 10 µM; 85,000 compounds, 1.1% hits;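 active = viability at or below 50% in the single dose screen; inactive = viability above 50%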;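 note: compound exposure lasted 72 h before the ATP readout; 100% = median luminescence of untreated cell-only wells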
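Times – overnight cell rest, 72 h compound treatment at 37 °C · Test system – human lung fibroblast line LL 47, low passage · Amount – 1,150 cells in each well · Controls – cell-only wells, no compound · Doses – 0.1% DMSO in all compound wells · Measured by – CellTiter-Glo luminescence · Buffer or medium – IMEM plus 15% FBS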
H69AR growth 86K: proliferation blockers of H69AR lung cancer cells, primary screen, cell-based, human, 86K library; 85,000 compounds, 6% hits; AID 598, 2007; viability, % at 10 µM; H69AR lung tumor viability, ATP luminescence, 72 h; hits give low values;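 active = viability at or below 40%; inactive = viability above 40%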;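 note: multidrug resistant small cell line overexpressing MRP-1 efflux transporter; 100% = mean luminescence of untreated control wells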
bCat KO growth: primary screen for growth suppressors in beta-catenin knockout HCT116 cells (colon tumor, human); HCT116 beta-catenin knockout viability, CellTiter-Glo, 60 h; hits give low values; viability, % at 10 µM; 140,000 compounds, 1.5% hits;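 active = viability at or under a set limit, the compound median less 4 SD, cut at about 6% in these data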;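 note: 0% = Hyamine 1622 control at 20 µM and 100% = untreated cell control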
HCT116 PTEN-null: growth suppression of PTEN-null HCT116, primary screen, cell-based, CellTiter-Glo; HCT116 PTEN-null viability, 60 h; hits give low values; 140,000 compounds, 1.2% hits; viability, % at 10 µM; AID 827, 2007;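 active = viability at or below a set limit, 4 SD under the median of all tested compounds, cut at about 3.7% in these data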;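 note: PTEN knockout HCT116 line with beta catenin targeted HCT116 as companion control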
* = called active by the depositor; · = not tested or not shown.

SMILES	HUVEC inhibit	Fibroblast inh	H69AR growth 86K	bCat KO growth	HCT116 PTEN-null
Cc1cc2nc(Sc3c([N+](=O)[O-])nc(C)n3Cc3ccccc3)[nH]c2cc1C	·	·	·	4.6*	2.8*
CCOc1cccc(-c2nnc3sc(-c4cccs4)nn23)c1	92	92	33*	104	105
Cc1ccc(NC(=O)COc2ccc(/C=N/NC(=O)CSCc3ccccc3)cc2)cc1	·	·	·	83	95
N=c1n(CCN2CCCCC2)c2ccccc2n1CC(O)c1cccc(Br)c1 (configuration not stated)	65	46*	22*	12	11
S=C(NCCCN1CCOCC1)Nc1ccc(Cl)c(Cl)c1	·	·	·	89	89
COc1ccc(/C=N/NC(=O)c2nc(Cl)c(Cl)c(N)c2Cl)cc1COc1ccc(F)cc1F	·	·	·	2.0*	5
O=C(CCc1ccccc1)Nc1nnc(-c2cccs2)o1	87	98	102	95	105
O=C(CSc1nc(-c2ccco2)cc(C(F)(F)F)n1)NC1CCCC1	100	94	90	95	91
CCCCSc1nc2c(cnn2-c2ccc(Cl)cc2)c(=O)[nH]1	87	88	51	97	78
COc1cccc(NC(=O)CSc2nc3c(oc4ccccc43)c(=O)[nH]2)c1	·	·	·	97	100
COCCOC(=O)c1[nH]c2c(c1C)C(=O)CC(c1ccco1)C2 (configuration not stated)	45	53	26*	17	19
CNc1nc(Nc2ccc(Br)cc2)nc(N)c1[N+](=O)[O-]	·	·	·	82	84
Clc1ccc(C(c2nnnn2C2CCCCC2)N(Cc2cccnc2)Cc2ccco2)cc1 (configuration not stated)	97	91	36*	46	58
Cc1ccc(-n2c(=O)c3c4c(sc3n3c(C)nnc23)COC(C(C)C)C4)cc1 (configuration not stated)	103	92	101	·	·
Cc1ccc(S(=O)(=O)NC(=O)c2ccc(Br)o2)cc1	·	·	·	89	93
O=C1c2ccccc2C2=Nc3ccccc3SC(c3ccc(Cl)cc3)C12 (configuration not stated)	·	·	·	3.7*	3.3*
CCOC(=O)c1ccc(N=c2sc(C(=O)OC)cc(=O)n2C2CC2)cc1	49	94	34*	70	66
CCc1ccc2c(CN(CC)Cc3nc4ccccc4c(=O)[nH]3)cc(=O)oc2c1	83	90	36*	65	64
CC12CCC(c3c(C(=O)Nc4nccs4)nn(-c4ccccc4)c31)C2(C)C (configuration not stated)	100	69	20*	1.4*	1.6*
N#Cc1ccc(C2=NC(C(F)(F)F)(C(F)(F)F)c3c(n(Cc4ccco4)c(=O)[nH]c3=O)N2)cc1	58	75	35*	71	57
Cc1nc(NC(=O)c2ccccc2)sc1-c1csc(Nc2ccc(Cl)cc2)n1	·	·	·	81	69
O=C(C1=C(c2ccccc2)C(=O)c2ccccc2C1=O)c1ccccc1	·	·	·	1.5*	1.5*
CC/C(Cc1ccccc1)=N/NC(=O)c1cccc(Br)c1	·	·	·	100	104
O=C(COc1ccc2ccccc2c1CN1CCOCC1)N1CCc2ccccc21	69	84	105	47	42
COc1ccccc1C(=O)NC(=Nc1nc2ccccc2o1)NC(=O)c1ccccc1OC	14*	71	18*	2.5*	2.1*
SMILES	HUVEC inhibit	Fibroblast inh	H69AR growth 86K	bCat KO growth	HCT116 PTEN-null
COc1ccc(CCn2c(N3CCOCC3)nc3c2c(=O)[nH]c(=O)n3C)cc1	89	92	25*	96	91
CCC1Oc2ccc(C)cc2N(CC(=O)N(Cc2ccc(C)o2)C2CC(C)(C)NC(C)(C)C2)C1=O (configuration not stated)	73	84	32*	21	12
C=CCNC(=O)CCCc1ccccc1	100	101	1.4*	72	69
Cc1cccc(-n2nnnc2SCC(=O)c2cc(C)n(Cc3ccco3)c2C)c1	49	·	7.3*	96	99
COc1cccc(NC(=O)COC(=O)c2c3c(nc4ccccc24)CCC(C)C3)c1 (configuration not stated)	31	88	23*	1.7*	1.4*
Cc1cc(C)c2[nH]c(=O)c(CN(Cc3cccs3)C(=S)NCc3ccco3)cc2c1	·	·	·	72	60
O=C(CCCOc1ccccc1)NC1CCCc2ccccc21 (configuration not stated)	·	·	·	93	98
Oc1cccc(-c2nc3c4c(ncn3n2)-c2ccccc2CC42CCCC2)c1	·	·	·	10	2.4*
Brc1ccccc1-c1nnc(SCc2nc3ccccc3s2)o1	·	·	·	89	86
Cc1nn(-c2ccccc2)c2sc(C(=O)NC3CC3)cc12	91	90	95	83	84
Cc1cc(C)n(-c2nc3ccccc3c(=O)n2OCC(=O)OCc2ccccc2)n1	60	27*	9.8*	4.7*	2.8*
O=C1c2ccccc2C(=O)N1CCCCN(C(=O)c1cc([N+](=O)[O-])ccc1Cl)c1ccc(Cl)cc1	·	·	·	76	67
CN(C)CCCN1c2ccccc2CCc2ccc(Cl)cc21	59	64	96	1.7*	1.6*
CCOC(=O)/C(N)=C/c1ncc(C(F)(F)F)cc1Cl	·	·	·	98	94
CCOC(=O)c1[nH]c2ccccc2c1NC(=S)Nc1cccc(C)c1	·	·	·	88	84
CCOC(=O)Cn1c2c(c(=N)c3c1CCC3)CCC2	95	96	96	94	92
Cn1cnc([N+](=O)[O-])c1Oc1ccc2ccccc2c1	·	·	·	62	50
CC1(C)C2CC=C(/C=N/NC(=O)c3ccccc3Br)C1C2 (configuration not stated)	·	·	·	95	94
CCn1cc(C(=O)OCC(=O)Nc2ccc(S(=O)(=O)N3CCCC3)cc2)c(=O)c2ccc(C)nc21	91	88	26*	98	101
CC(C)C(c1nnnn1C(C)(C)C)N1CCC(Cc2ccccc2)CC1 (configuration not stated)	·	·	·	76	83
CCOC(=O)C1=C(O)/C(=C/c2cn(CC(=O)NCC3CCCO3)c3ccccc23)SC1=Nc1ccc(C)cc1 (configuration not stated)	12*	27*	23*	·	·

Assay outcomes: PubChem, SRMLSC
